A selection: hits, their analogues and other compounds. The true share with any hit is near 1.8%.
NR2E3 ag-1: activates human NR2E3 receptor. 360,000 tested, 0.35% active. CHO-S Gal4-NCOR/VP16-NR2E3 two-hybrid, luciferase. AID 602229. inhibition of corepressor binding, % at 3.98 µM;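 active means inhibition above the mean of all tested compounds plus 3 SD, cut at about 70% in these data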;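 further: higher means lower luciferase signal from less NR2E3 corepressor binding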
Target sequence (Q9Y5X4 whole entry, looked up, the tested form may be a part): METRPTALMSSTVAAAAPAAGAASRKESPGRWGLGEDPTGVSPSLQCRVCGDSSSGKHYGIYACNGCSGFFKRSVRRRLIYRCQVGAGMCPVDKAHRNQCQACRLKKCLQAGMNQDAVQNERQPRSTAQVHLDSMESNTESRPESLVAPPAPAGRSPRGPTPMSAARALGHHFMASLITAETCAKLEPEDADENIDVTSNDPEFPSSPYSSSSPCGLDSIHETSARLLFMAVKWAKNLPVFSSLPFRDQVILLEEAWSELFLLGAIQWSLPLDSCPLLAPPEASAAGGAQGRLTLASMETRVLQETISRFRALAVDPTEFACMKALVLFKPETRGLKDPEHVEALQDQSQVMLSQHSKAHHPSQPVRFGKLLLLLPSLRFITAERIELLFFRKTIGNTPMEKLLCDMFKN
Gli-Sufu antag: antagonists of Gli-Sufu signaling; Sufu-KO-LIGHT fibroblasts, Gli luciferase reporter luminescence; inhibition, % at 5 µM; 340,000 tested, 0.74% active; AID 588413;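 active means inhibition above about 55%, limit read from the data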
NR2E3 ag-2: agonists of human nuclear receptor NR2E3; GST-NR2E3/biotin-RetCOR TR-FRET, 1536-well; 320,000 tested, 0.12% active; Q9Y5X4; inhibition of corepressor binding, % at 4.78 µM;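 active means percent inhibition above the cutoff of mean plus 3 SD of all tested compounds, set per screening campaign, cut at about 20% in these data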
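Material: NR2E3–RetCOR corepressor complex | Quantity: 1.35 nM GST-tagged NR2E3 final | Schedule: 5 h at 4 °C | Replication: Singlicate compound wells | Reagent: RetCOR corepressor, biotinylated, 7 nM | Controls: Biotin wells as high control, 0.6% DMSO wells as low control | Signal: TR-FRET, Eu(K)-anti-GST donor, streptavidin-D2 acceptor, ex 340, em 617/671 nm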
Jurkat NFkB inh: inhibitors of the PMA/ionomycin-induced NF-kB reporter in Jurkat cells; 330,000 tested, 0.53% active; AID 435003; inhibition, % at 4 µM; PMA/ionomycin-induced NF-kB luciferase reporter, luminescence; in the data active means inhibition above about 50%
697 NFkB inh: lowers PMA/ionomycin-induced NF-kB signal in 697 B cells; 697 B-cell NF-kB luciferase reporter, 16 h; inhibition, % at 4 µM; 330,000 tested, 0.33% active; AID 435022; in the data active means inhibition above about 35%
GalR3 antag: blocks the human galanin receptor 3; 360,000 tested, 0.44% active; HEK293 GalR3-CNG cAMP membrane potential fluorescence; galR3 body fused to GalR1 C-terminus; AID 651719; O60755; inhibition, % at 3 µM;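 active means inhibition above the screen-wide average plus 3 SD, cut at about 13% in these data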;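 further: forskolin and galanin both at EC90 stimulate the cells; cAMP rise reported by CNG channel membrane potential dye signal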
Target sequence (O60755 1-299 limits assumed): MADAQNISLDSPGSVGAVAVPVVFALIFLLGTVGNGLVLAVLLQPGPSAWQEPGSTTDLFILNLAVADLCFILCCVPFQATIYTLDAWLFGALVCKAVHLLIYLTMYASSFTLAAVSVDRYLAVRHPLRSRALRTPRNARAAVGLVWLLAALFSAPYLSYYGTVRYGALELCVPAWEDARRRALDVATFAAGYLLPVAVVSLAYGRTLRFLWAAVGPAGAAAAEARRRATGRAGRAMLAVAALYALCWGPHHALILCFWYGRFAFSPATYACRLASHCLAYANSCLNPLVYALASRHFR
697 NFkB conf: inhibitors of the PMA/ionomycin-induced NF-kB reporter in 697 B cells, retest; shares compounds with 697 NFkB inh; 697 B-cell NF-kB luciferase, 16 h; inhibition, % at 4 µM; 2,000 tested, 35% active; AID 449746; in the data active means inhibition mostly above about 28%, no sharp cut-off; inactive means mostly below about 22%
Hits are given with their value; i = inactive; nt = no result given.

SMILES | NR2E3 ag-1 | Gli-Sufu antag | NR2E3 ag-2 | Jurkat NFkB inh | 697 NFkB inh | GalR3 antag | 697 NFkB conf
COc1ccc(NC(=O)CCCNC(=O)c2ccc(Cl)cc2)cc1S(=O)(=O)N1CCOCC1 | i | i | nt | nt | nt | i | nt
Cc1nc(N2CCC(C)CC2)c2c(C)c(C(=O)O)sc2n1 | i | i | i | i | 35 | i | i
O=C(NCc1cccs1)c1cc(-c2ccccc2)nc2ccccc12 | i | i | i | i | i | i | nt
Nc1cc(=O)n(Cc2ccccc2)c(N)c1C(=O)NCc1ccccc1 | nt | nt | nt | nt | nt | i | nt
Cn1c(=O)c2ccccc2n(C)c1=O | nt | nt | nt | nt | nt | i | nt
COc1ccc(Br)cc1/C=N/NC(=O)c1cc(Br)ccc1O | nt | nt | i | i | i | nt | nt
COC(=O)Nc1ccc(S(=O)(=O)N2CCCCC2C(=O)NCc2ccco2)cc1 (configuration not stated) | i | i | i | i | i | i | nt
COC(=O)c1c(-c2ccc(OC)cc2)c2c(c3c4cc(OC)ccc4n(C(=O)c4ccccc4)c13)C(=O)N(C)C2 | nt | nt | nt | nt | nt | i | nt
C=C(C)CN(CC)c1nc(N)c2c(N)nc3c(c2c1C#N)CC(=O)N3C12CC3CC(CC(C3)C1)C2 | i | i | i | i | i | i | nt
Cc1ccccc1-n1c(SCc2c(C)noc2C)nnc1-c1c[nH]c2ccccc12 | i | i | i | i | 40 | i | 41
COC(=O)[C@]12C[C@H](CC(=O)N3CCN(C(=O)c4ccco4)CC3)C(=O)N(Cc3ccc4c(c3)OCO4)C1=C[C@H](C(C)(C)C)O[C@@H]2C | nt | nt | nt | nt | nt | i | nt
CCc1c(Cc2ccccc2)ncn1CCc1ccccc1OC | nt | nt | nt | nt | nt | i | nt
CC(C)Oc1cc(O)c2c(=O)c(-c3ccc(O)cc3)coc2c1 | i | i | i | i | i | i | i
O=C(N/N=C/c1cn(-c2ccccc2)nc1-c1cc2ccccc2o1)c1cccnc1 | i | i | i | i | i | i | nt
CCOC(=O)c1c(N)sc(C(=O)Nc2ccc3c(c2)OCO3)c1C | i | i | i | i | i | i | i
CC1CCCN(C(=O)CSc2nnc3n(C4CCCC4)c(=O)c4ccccc4n23)C1 (configuration not stated) | i | i | i | i | 35 | i | i
O=C(C(=O)N1CCC(CNS(=O)(=O)c2ccc(OC(F)(F)F)cc2)CC1)c1cc2ccccc2o1 | nt | nt | nt | nt | nt | i | nt
CCOC(=O)N1CCN(CC(=O)Nc2ccc([N+](=O)[O-])cc2C(=O)Nc2ccccc2F)CC1 | i | i | i | i | 38 | i | 39
O=C(N/N=C/c1ccco1)c1ccc(N2CCCC2=O)cc1 | i | i | i | i | i | i | nt
O=C(CSCCO)Nc1ccc(C23CC4CC(CC(C4)C2)C3)cc1 | i | i | i | i | 57 | i | 66
COC(=O)C1=C(C)N(Cc2ccccc2C(F)(F)F)C(=NCC2CC2)NC1CCc1ccccc1 (configuration not stated) | nt | nt | nt | nt | nt | i | nt
CC(=O)NCC(=O)NC1CCCc2c1cnn2-c1ccc(C(C)(C)C)cc1 (configuration not stated) | i | i | i | i | i | i | nt
O=C(Nc1ccc2nc3ccccc3nc2c1)c1ccccc1 | i | i | i | nt | nt | i | nt
CC(=O)N1CCN(c2ccc(N3CCN(Cc4ccccc4)[C@H](C)C3)c(C)c2)[C@@H](C)C1 | nt | nt | nt | nt | nt | i | nt
COc1ccc2nc(-c3ccc(CN4CCC(c5nc6ccccc6[nH]5)CC4)cc3)c(-c3ccccc3)nc2c1 | nt | nt | nt | nt | nt | i | nt
SMILES | NR2E3 ag-1 | Gli-Sufu antag | NR2E3 ag-2 | Jurkat NFkB inh | 697 NFkB inh | GalR3 antag | 697 NFkB conf
COc1cccc(C(=O)N2CCC[C@@H]2C(=O)N2CCC[C@@H]2C(=O)NCc2ccccc2)c1 | nt | nt | nt | nt | nt | i | nt
CC(C)(C)C(=O)/C(=C/c1ccc(Cl)cc1)n1cncn1 | i | i | nt | i | i | i | nt
CC(C)Cn1c(S(=O)(=O)O)nc2ccccc21 | i | i | i | i | 35 | i | i
CC1=Nc2cc(C(=O)N3CCCC3)ccc2Sc2c(C)ccc(C)c21 | i | i | i | i | i | i | i
COC(=O)[C@]12C[C@H](CC(=O)NCc3ccccc3)C(=O)N(Cc3ccccc3)C1=C[C@H](C(C)C)O[C@@H]2C1CC1 | nt | nt | nt | nt | nt | i | nt
CCOCc1c(C(=O)Nc2ccc(OC)nc2)oc2ccccc12 | i | i | i | i | i | i | nt
CCOc1ccc(-c2cc(CCCC(=O)NCCCOC)no2)cc1 | i | i | i | i | 53 | i | 32
O=C(CN1C(=O)c2ccccc2S1(=O)=O)c1ccccc1Cl | i | nt | i | i | 54 | i | 37
CCCCNC(=O)C[C@H]1C[C@@]2(C(=O)OC)C(=C[C@H](C(C)C)O[C@@H]2C2CC2)N(Cc2ccccc2)C1=O | nt | nt | nt | nt | nt | i | nt
O=[N+]([O-])c1ccc(NCCc2ccccc2)c(Br)c1 | nt | i | i | i | i | i | nt
Cc1cc(C)n2c(SCC(C)C)nnc2n1 | i | i | i | i | i | i | nt
N#C/C(C(=O)N1CCOCC1)=c1/s/c(=C\c2ccccn2)c(=O)n1-c1ccccc1 | i | i | i | i | i | i | nt
COc1ccccc1C(=O)N1CCN(C(=O)[C@@H](Cc2ccccc2)NC(=O)[C@H]2O[C@@H](n3ccc(N)nc3=O)[C@H](O)[C@@H]2O)CC1 | nt | nt | nt | nt | nt | i | nt
CCN(CC)S(=O)(=O)c1ccc(N2CCOCC2)c(NC(=O)c2[nH]c(C)c(C(C)=O)c2C)c1 | i | i | nt | i | 48 | i | 46
Cc1ccc2nc(SCC(=O)Nc3cc(C)on3)c(C)cc2c1 | i | i | i | i | i | i | nt
CC1CCN(S(=O)(=O)c2cnc(Cl)c(Br)c2)CC1 | i | i | i | i | 38 | i | i
CC(=Nc1ccc(O)cc1)c1sc2ccccc2c1O | i | i | i | i | i | i | nt
Cc1cc(C(=O)NC2CCCc3c2cnn3-c2cccc(C)c2C)no1 (configuration not stated) | i | i | i | i | i | i | i
O=[N+]([O-])c1cccc(S(=O)(=O)c2ccc(N3CCCCC3)c([N+](=O)[O-])c2)c1 | i | i | i | i | i | i | nt
O=C1N/C(=C\c2ccc(O)cc2)C(=O)c2ccccc21 | i | i | i | i | 45 | nt | i
O=C(Nc1nc2c(Br)cc(Br)cc2c(=O)s1)c1ccco1 | i | i | i | i | 36 | i | 37
O=C1N[C@@H](Cc2cn(S(=O)(=O)c3ccccc3)c3ccccc23)C(=O)N[C@H]1Cc1ccccc1 | i | i | i | i | 38 | i | i
CCSc1ncc(Cl)c(C(=O)Nc2sc3c(c2C(=O)NCc2cccnc2)CCCC3)n1 | i | i | i | i | 38 | i | 25
COc1cccc(OC)c1C(=O)Nc1cc(Cl)ccc1N1CCOCC1 | i | i | i | i | 39 | i | i
CCCOc1ccc(C2C(C(=O)c3ccc(C)o3)=C(O)C(=O)N2Cc2ccco2)cc1 (configuration not stated) | i | i | i | i | i | i | nt
Cc1ccccc1-c1ccc2c(c1)[C@@H]1C[C@H]3[C@@H](CN1CC2)[C@H](C)OC(C1CCCCC1)N3C (some centres not stated) | nt | nt | nt | nt | nt | i | nt
O=c1c(C=NCCCO)c(-c2ccccc2)[nH]n1-c1nc2ccccc2s1 | i | i | i | i | 37 | i | 41
COc1cc(OC)cc(C(=O)NCC2CCN(C(=O)C(=O)c3cccs3)CC2)c1 | nt | nt | nt | nt | nt | i | nt
CN1CCN(NC(=O)c2ccc(F)cc2)CC1 | i | i | i | i | i | i | nt

Screens as filed in PubChem.
